Assay results published in ChEMBL document CHEMBL1125427, “Synthesis of 3-(2-pyridylethyl)benzoxazolinone derivatives: potent analgesic and antiinflammatory compounds inhibiting prostaglandin E2” (1992).

Experiments:
Format in all cases: functional
Mus musculus [1] = experiment: Intestinal ulcerogenic activity at a dose of 60 mg/kg: 8 mice were considered for the test
Outline: (§1)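 Fed animals were gavaged with compound on 3 consecutive days and killed 24 h after the last dose. Intestines were examined for ulcers. Read-out: ulcer incidence per group of 8 and lesion length (mm/mouse ± SE).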

Mus musculus [2] = experiment: The compound was evaluated for inhibition of edema induced by PGE at […]
Outline: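 Mice, six per group, dosed orally at 100 mg/kg. After 60 min, PGE2 (20 μg/0.01 mL) was injected subcutaneously into the right hind paw plantar surface. Edema was measured with a dial thickness gauge and the effect expressed as percent inhibition.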

Mus musculus [3] = experiment: Inhibitory activity against carrageenan induced paw edema in mice; parameters: concentration or dose not given beside the values
Mus musculus [4] = experiment: Gastric ulcerogenic activity at a dose of 60 mg/kg: 8 mice were considered for the test
Outline: (§2)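 Mice fasted 24 h with water available. Compound in methyl cellulose vehicle given by oral gavage at 0.5 mL/100 g body weight. Animals were killed after 4 h and stomachs examined for lesions under a dissecting microscope. Read-out: ulcer incidence per group of 8 and lesion length (mm/mouse ± SE).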

Mus musculus [5] = experiment: Antiinflammatory activity against CPE in mice following peroral administration of 60 mg/kg; settings: route oral
Outline: (§3)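 Female albino mice (22 ± 2 g), six per group, dosed orally. After 60 min, 0.01 mL of 2% carrageenan was injected subcutaneously into the right hind paw plantar surface. Edema was read with a dial thickness gauge 3 h later. ED50 was given in mg/kg po with 95% confidence limits.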

Mus musculus [6] = experiment: Intestinal ulcerogenic activity at a dose of 60 mg/kg; outline: as §1
Mus musculus [7] = experiment: The compound was evaluated for inhibition of edema induced by histamine at 10 mg/mL
Outline: (§4)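 Female albino mice (22 ± 2 g, local breed), six per group, housed in eights with free food and water, acclimatised at least 2 days. Compound given orally at 100 mg/kg; 60 min later 0.01 mL of the phlogistic agent (histamine or serotonin) injected subcutaneously into the right hind paw plantar surface. Paw edema measured with a dial thickness gauge; effect expressed as percent inhibition.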

Mus musculus [8] = experiment: Gastric ulcerogenic activity at a dose of 300 mg/kg: 8 mice were considered for the test; outline: as §2
Mus musculus [9] = experiment: The compound was evaluated for inhibition of edema induced by serotonin at 250 ug/mL; outline: as §4
Mus musculus [10] = experiment: Intestinal ulcerogenic activity at a dose of 100 mg/kg; outline: as §1
Mus musculus [11] = experiment: Gastric ulcerogenic activity at a dose of 300 mg/kg; outline: as §2
Mus musculus [12] = experiment: The compound was evaluated for inhibition of edema induced by arachidonic acid at 1 mg/mL
Outline: (§5)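 Mice, six per group, dosed orally at 100 mg/kg. After 60 min, 0.01 mL of phlogistic agent (arachidonic acid or bradykinin) was injected subcutaneously into the right hind paw plantar surface. Edema was measured by dial thickness gauge and the effect expressed as percent inhibition.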

Mus musculus [13] = experiment: Intestinal ulcerogenic activity at a dose of 100 mg/kg: 8 mice were considered for the test; outline: as §1
Mus musculus [14] = experiment: Intestinal ulcerogenic activity at a dose of 300 mg/kg: 8 mice were considered for the test; outline: as §1
Mus musculus [15] = experiment: Gastric ulcerogenic activity at a dose of 60 mg/kg; outline: as §2
Mus musculus [16] = experiment: Intestinal ulcerogenic activity at a dose of 300 mg/kg; outline: as §1
Mus musculus [17] = experiment: Gastric ulcerogenic activity at a dose of 100 mg/kg: 8 mice were considered for the test; outline: as §2
Mus musculus [18] = experiment: The compound was evaluated for inhibition of edema induced by bradykinin at 100 ug/mL; outline: as §5
Mus musculus [19] = organism: Mus musculus; experiment: Analgesic activity in mice; parameters: concentration or dose not given beside the values
Outline: (§6)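 Female albino mice (22 ± 2 g, local breed), groups of eight, dosed orally at 100 mg/kg as a suspension in 5% gum arabic syrup. After 1 h, 3% acetic acid was given ip at 300 mg/kg. Stretches were counted over 10 min, starting 5 min after injection. Percent activity = |n − n'|/n × 100 against syrup-only controls (n = 6).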

Mus musculus [20] = experiment: Gastric ulcerogenic activity at a dose of 100 mg/kg; outline: as §2
Mus musculus [21] = experiment: Intestinal ulcerogenic activity at a dose of 30 mg/kg: group of 8 mice were considered for the test; outline: as §1
Mus musculus [22] = experiment: Gastric ulcerogenic activity at a dose of 30 mg/kg; outline: as §2
Mus musculus [23] = experiment: Gastric ulcerogenic activity at a dose of 30 mg/kg:group of 8 mouse considered for the test; outline: as §2
Mus musculus [24] = experiment: Antiinflammatory activity against CPE in mice following peroral administration of 30 mg/kg; settings: route oral; outline: as §3
Mus musculus [25] = experiment: Gastric ulcerogenic activity at a dose of 100 mg/kg:group of 8 mouse considered for the test; outline: as §2
Mus musculus [26] = experiment: Gastric ulcerogenic activity at a dose of 300 mg/kg:group of 8 mouse considered for the test; outline: as §2
Mus musculus [27] = experiment: Intestinal ulcerogenic activity at a dose of 300 mg/kg: group of 8 mice were considered for the test; outline: as §1
Mus musculus [28] = experiment: Intestinal ulcerogenic activity at a dose of 100 mg/kg: group of 8 mice were considered for the test; outline: as §1
Mus musculus [29] = experiment: Intestinal ulcerogenic activity at a dose of 30 mg/kg; outline: as §1
Mus musculus [30] = organism: Mus musculus; experiment: Analgesic activity in mice.; outline: as §6
Mus musculus [31] = experiment: Intestinal ulcerogenic activity at a dose of 60 mg/kg:group of 8 mouse considered for the test; outline: as §1

| Structure (SMILES) | Inhibition (Mus musculus [2]) [%] | Inhibition (Mus musculus [3]) [%] | Inhibition (Mus musculus [7]) [%] | Inhibition (Mus musculus [9]) [%] | Lesion length (Mus musculus [10]) [mm mice-1] | Lesion length (Mus musculus [11]) [mm mice-1] | Inhibition (Mus musculus [12]) [%] | Lesion length (Mus musculus [16]) [mm mice-1] | Inhibition (Mus musculus [18]) [%] | Analgesic activity (Mus musculus [19]) [%] | Lesion length (Mus musculus [20]) [mm mice-1] | other results |
| --- | --- | --- | --- | --- | --- | --- | --- | --- | --- | --- | --- | --- |
| O=c1oc2ccccc2n1CCc1ccncc1 | 62.2 | 59.1 | 7.6 | 9.4 | 0 | 0.9 | 38.9 | 0.1 | 6.4 | 96.06 | 0 | Ulcer incidence (Mus musculus [1]): 0 number/group; Ulcer incidence (Mus musculus [4]): 0 number/group; ED50 (Mus musculus [5]): 57 mg/kg; Lesion length (Mus musculus [6]): 0 mm mice-1; Ulcer incidence (Mus musculus [8]): 5 number/group; Ulcer incidence (Mus musculus [13]): 0 number/group; Ulcer incidence (Mus musculus [14]): 2 number/group; Lesion length (Mus musculus [15]): 0 mm mice-1; Ulcer incidence (Mus musculus [17]): 0 number/group |
| O=C(c1ccc2c(c1)oc(=O)n2CCc1ccccn1)c1ccccc1Cl | 53 | 37.1 | 5 | 18.2 | 0 | 0.4 | 46 | 0.2 | 6.4 | 91.74 | 0 | Ulcer incidence (Mus musculus [21]): 0 number/group; Lesion length (Mus musculus [22]): 0 mm mice-1; Ulcer incidence (Mus musculus [23]): 0 number/group; ED50 (Mus musculus [24]): 25.5 mg/kg; Ulcer incidence (Mus musculus [25]): 0 number/group; Ulcer incidence (Mus musculus [26]): 2 number/group; Ulcer incidence (Mus musculus [27]): 0 number/group; Ulcer incidence (Mus musculus [28]): 0 number/group; Lesion length (Mus musculus [29]): 0 mm mice-1 |
| O=C(c1ccccc1Cl)c1cc2oc(=O)n(CCc3ccccn3)c2cc1Cl | – | 19.7 | 10 | 9 | – | – | 37 | – | 7.6 | 72.67 | – | – |
| CC(=O)Oc1ccccc1C(=O)O [ASPIRIN] | – | – | – | – | – | – | – | – | – | – | – | Analgesic activity (Mus musculus [30]): 58.26% |
| O=C(c1ccccc1)c1ccc2c(c1)oc(=O)n2CCc1ccncc1 | – | 46.5 | 8.5 | 14.1 | – | – | 36.5 | – | 10 | 85.47 | – | – |
| CC(=O)c1ccc2c(c1)oc(=O)n2CCc1ccncc1 | – | 10.3 | – | – | – | – | – | – | – | 38.46 | – | – |
| O=C(c1ccccc1)c1ccc2c(c1)oc(=O)n2CCc1ccccn1 | – | 37.1 | 6 | 9.8 | – | – | 32 | – | 11 | 79.49 | – | – |
| O=c1oc2ccc(Cl)cc2n1CCc1ccccn1 | 64.8 | 62.3 | 9 | 10.5 | 0 | 0.9 | 42 | 0.1 | 7 | 96.96 | 0.2 | Ulcer incidence (Mus musculus [4]): 0 number/group; ED50 (Mus musculus [5]): 63 mg/kg; Lesion length (Mus musculus [6]): 0 mm mice-1; Ulcer incidence (Mus musculus [31]): 0 number/group; Ulcer incidence (Mus musculus [8]): 4 number/group; Ulcer incidence (Mus musculus [13]): 0 number/group; Ulcer incidence (Mus musculus [14]): 1 number/group; Lesion length (Mus musculus [15]): 0 mm mice-1; Ulcer incidence (Mus musculus [17]): 1 number/group |
